Experimental data: ChEMBL document CHEMBL1671785, “Synthesis, physical-chemical characterisation and biological evaluation of novel 2-amido-3-hydroxypyridin-4(1H)-ones: Iron chelators with the potential for treating Alzheimer's disease” (Bioorg Med Chem, 2011)
Active and inactive are the calls of the source. The rule behind the calls is not given here.

Tests used:
Glycine max [1] = experiment: Inhibition of soybean lipoxygenase at 100 uM after 15 mins
Glycine max [2] = experiment: Inhibition of soybean lipoxygenase at 10 uM after 15 mins
Procedure, shortened: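 Soybean lipoxygenase in 0.2 M borate buffer, pH 9, was pre-incubated 15 min with the compound (100 µM solution, 10 µM final in cuvette). The reaction was started with linoleic acid (1 mM). Linoleic hydroperoxide formation was followed at 234 nm for 10 min, and rates were computed using ε = 23600 M⁻¹ cm⁻¹.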

[3] = Inhibition of soybean lipoxygenase after 15 mins; set-up: species or system Glycine max
[4] = Lipophilicity, log D of the compound at pH 7.4; format: physicochemical; settings: buffer
Procedure, shortened: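 After centrifugal separation, the loss of aqueous-phase absorbance gives the octanol/buffer concentration ratio.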

[5] = Association constant pKa of the compound; format: physicochemical
Procedure, shortened: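 Ligand pKa by automated potentiometric titration with spectral scans in 0.1 M KCl at 25 ± 0.1 °C. pH was raised or lowered in 0.1-unit steps with KOH or HCl, and readings were taken once pH drifted by <0.001 over 3 s. A 1 min equilibration was used at each step before analysis of the titration data.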

[6] = Iron chelating activity of the compound; format: functional
Procedure, shortened: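 Affinity is given as pM, the negative log of free Fe(III), at total metal 10⁻⁶ M and total ligand 10⁻⁵ M, pH 7.4. Stability constants come from automated potentiometric/spectrophotometric titration in 0.1 M KCl at 25 °C with 5 min equilibration per 0.1 pH step. Data analysed by pHab.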

[7] = target: Tyrosine 3-monooxygenase (Rattus norvegicus) (UniProt P04177); experiment: Inhibition of tyrosine hydroxylase in rat striata at 10 uM after 20 mins
Procedure, shortened: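 Rat striatal homogenate (1:9 in 0.32 M sucrose, about 3 mg tissue) in 0.5 M potassium phosphate, pH 6.0, with m-hydroxybenzylhydrazine, 1 mM 6,7-dimethyltetrahydropterine and chelator (1–100 µM). The reaction is started with L-tyrosine (0.4 mM final) for 20 min at 37 °C. L-DOPA is extracted on alumina and quantified by HPLC against α-methyldopa. Triplicate; non-enzymatic background measured using 3-iodotyrosine.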

Cortical neurone = experiment: Neuroprotective activity against FeNTA-induced loss of synaptic integrity in rat cortical neurones assessed as damage to cell bodies at 30 uM by phase contrast microscopy; format: functional

Sequence of Tyrosine 3-monooxygenase (Rattus norvegicus) (P04177 whole entry): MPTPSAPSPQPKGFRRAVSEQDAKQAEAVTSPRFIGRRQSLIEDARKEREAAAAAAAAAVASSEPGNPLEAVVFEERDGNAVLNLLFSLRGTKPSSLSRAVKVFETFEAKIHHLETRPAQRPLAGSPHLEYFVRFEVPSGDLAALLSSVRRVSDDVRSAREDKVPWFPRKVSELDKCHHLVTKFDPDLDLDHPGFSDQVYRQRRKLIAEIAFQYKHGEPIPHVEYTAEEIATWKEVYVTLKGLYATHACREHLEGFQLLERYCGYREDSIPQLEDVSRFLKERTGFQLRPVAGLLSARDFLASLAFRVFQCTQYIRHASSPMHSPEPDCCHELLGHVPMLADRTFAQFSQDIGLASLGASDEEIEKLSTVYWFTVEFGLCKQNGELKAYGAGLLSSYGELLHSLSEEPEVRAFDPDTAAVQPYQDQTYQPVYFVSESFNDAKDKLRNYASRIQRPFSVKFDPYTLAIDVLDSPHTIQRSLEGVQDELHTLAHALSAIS

| Compound | inhibition (Glycine max [1]) [%] | inhibition (Glycine max [2]) [%] | EC50 [3] [µM] | logD [4] | pKa [5] | Activity [6] | Activity [7] | Activity (Cortical neurone) |
| --- | --- | --- | --- | --- | --- | --- | --- | --- |
| CC(C)CNC(=O)[C@H](C)NC(=O)c1nccc(O)c1O.Cl | 71 | 15.3 | 37 | -0.08 | 6 | 19.2 |  |  |
| CCc1c(O)c(=O)ccn1CC | 87.4 | 43 | 11 |  |  |  |  |  |
| CNC(=O)CNC(=O)c1nccc(O)c1O.Cl | 68 | 19.3 | 56 | -1.42 | 6.3 | 20.8 |  |  |
| CNC(=O)[C@H](C)NC(=O)c1nccc(O)c1O.Cl | 61 | 2.7 | 66 | -1.1 | 6 | 19.1 | inactive |  |
| C[C@H](NC(=O)c1nccc(O)c1O)C(=O)NCc1ccccc1.Cl | 54 | 3.3 | 80 | 0.03 | 6 | 18.9 | inactive | Active |
| Cl.O=C(N[C@@H](Cc1ccccc1)C(=O)NCc1ccccc1)c1nccc(O)c1O | 60 | 30.2 | 52 | 0.9 | 6 | 21.5 | Active |  |
| Cl.O=C(CNC(=O)c1nccc(O)c1O)NCc1ccccc1 | 62 | 8.3 | 54 | 0.01 | 6.2 | 19.1 |  |  |
| CC(C)CNC(=O)CNC(=O)c1nccc(O)c1O.Cl | 70 | 9.3 | 44 | -0.33 | 6.2 | 20.6 |  |  |
| Cc1c(O)c(=O)ccn1C [DEFERIPRONE] | 58 |  | 64 |  |  |  |  |  |
| CNC(=O)[C@H](Cc1ccccc1)NC(=O)c1nccc(O)c1O.Cl | 71 | 27.6 | 25 | -0.11 | 6.1 | 21.4 | Active |  |
| CC(C)CNC(=O)[C@H](Cc1ccccc1)NC(=O)c1nccc(O)c1O.Cl | 81 | 46.5 | 13 | 0.39 | 6 | 20.4 | Active |  |
